In paper PMC4629852 (Nature chemical biology, 2015):

Legend:
[1] = target: T1, ERRα (Homo sapiens, UniProt P11474); experiment: ERRα degradation in MCF-7 cells by immunoblotting; assay type: cell-based
T1 sequence (P11474 1-423): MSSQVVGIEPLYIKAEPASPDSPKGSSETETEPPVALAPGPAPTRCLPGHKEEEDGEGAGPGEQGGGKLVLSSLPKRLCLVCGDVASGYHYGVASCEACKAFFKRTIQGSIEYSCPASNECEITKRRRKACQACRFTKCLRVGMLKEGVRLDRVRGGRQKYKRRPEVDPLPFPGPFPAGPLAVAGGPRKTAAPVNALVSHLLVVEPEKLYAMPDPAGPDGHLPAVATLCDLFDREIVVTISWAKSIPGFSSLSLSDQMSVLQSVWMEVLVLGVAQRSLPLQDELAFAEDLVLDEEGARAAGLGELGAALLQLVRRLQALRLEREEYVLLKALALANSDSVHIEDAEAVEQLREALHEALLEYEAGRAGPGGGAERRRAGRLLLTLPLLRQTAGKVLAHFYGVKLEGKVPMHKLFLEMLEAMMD
Procedure, shortened: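 MCF7 cells were grown in DMEM/F12 + 10% FBS at 37 °C, 5% CO₂. They were seeded at 70% confluency, attached overnight, then treated with test compound for 8 h. An optional 1 h pretreatment with 1 μM epoxomicin preceded compound. Lysates were BCA-normalised, run on 4–12% gels, transferred to PVDF, milk-blocked and probed overnight with anti-ERRα.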

[2] = target: RIPK2 (Homo sapiens, UniProt O43353+P40337); experiment: In vitro ubiquitination in reconstituted E1-E2-VHL cascade; assay type: biochemical
Procedure, shortened: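 Three-stage reaction at room temperature. First, RIPK2 (500 nM final) was autophosphorylated with [³²P]γ-ATP for 10 min in Tris/KCl/Mg/Mn/DTT buffer, pH 7.5. Ubiquitination buffer (2 mM ATP) was then added with VHL (250 nM final) and test compound at various concentrations. Separately, UbE1 (25 nM), Ubc4 (250 nM) and ubiquitin (116 μM) were precharged. The mixtures were combined and quenched over time. ³²P was converted to moles of RIPK2 (five phosphopeptides) and compared with moles of compound.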

[3] = target: VHL complex (Homo sapiens, UniProt P40337); experiment: Competitive binding fluorescence polarization vs HIF1α-derived peptide
[4] = target: VHL-RIPK2 ternary complex (Homo sapiens, UniProt O43353+P40337); assay type: binding; conditions: THP-1 lysate
Procedure, shortened: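 THP-1 lysate in Tris/glycerol/MgCl₂/NaCl/vanadate/0.008% NP40 buffer was adjusted to 5 mg ml⁻¹. Lysate (10 mg protein) was incubated with compound at 3, 30 or 300 nM, or DMSO, for 2 h at 4 °C. It was then captured for 2 h at 4 °C on anti-VHL or IgG1κ control agarose beads. Eluates were analysed by immunoblot and LC-MS, as log₂ fold changes over replicates (≥2 unique peptides).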

[5] = target: T2, RIPK2 (Homo sapiens, UniProt O43353); experiment: Expression proteomics in THP-1 cells; assay type: cell-based; conditions: THP-1, 30 nM, 6, 18 and 24 h
[6] = target: T2, RIPK2; experiment: RIPK2 degradation in THP-1 monocytes by immunoblotting; assay type: cell-based
Procedure, shortened: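 THP-1 cells were cultured in RPMI 1640 + 10% FBS at 37 °C, 5% CO₂. Cells (5 × 10⁶) were treated with a dose range for 16 h, or at 30 nM for a time course. Options were a 1 h pretreatment with 1 μM epoxomicin, or washout after 4 h with PBS washes and fresh medium. RIPK2 was detected by western blot.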

[7] = target: T3, ERRα (Mus musculus, UniProt O08580); experiment: In vivo ERRα knockdown in mouse tissues, western blotting; conditions: mice, 100 mg/kg i.p. every 8 h, four doses, ~5 h after last dose, vs vehicle
T3 sequence (O08580 1-422): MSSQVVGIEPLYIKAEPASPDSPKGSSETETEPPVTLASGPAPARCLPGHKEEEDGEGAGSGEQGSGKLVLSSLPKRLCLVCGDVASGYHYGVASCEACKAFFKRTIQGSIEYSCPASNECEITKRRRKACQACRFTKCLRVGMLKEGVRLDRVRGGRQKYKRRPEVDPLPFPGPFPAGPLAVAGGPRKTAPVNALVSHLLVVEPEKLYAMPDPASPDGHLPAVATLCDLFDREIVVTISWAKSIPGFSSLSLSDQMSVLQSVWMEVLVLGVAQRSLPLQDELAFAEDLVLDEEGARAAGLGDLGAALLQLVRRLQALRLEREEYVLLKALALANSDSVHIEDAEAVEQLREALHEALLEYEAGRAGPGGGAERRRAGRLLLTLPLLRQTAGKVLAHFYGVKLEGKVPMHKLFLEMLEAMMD

[8] = target: T1, ERRα; experiment: Expression proteomics in MCF-7 cells; assay type: cell-based; conditions: MCF-7, 100 nM and 500 nM, 4, 8 or 24 h
Procedure, shortened: (§1)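 MCF-7 cells were plated 1 day before treatment at 1 × 10⁶ cells/well in MEM + 10% FBS + 1% NEAA + sodium pyruvate. They were treated in biological duplicate for the indicated times, scraped into ice-cold PBS and lysed in 2% SDS (95 °C, 3 min). Benzonase digestion followed (37 °C, 1.5 h), then BCA. Proteins were reduced with DTT, alkylated with iodoacetamide, gel-separated, trypsin-digested and quantified by LC-MS/MS.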

[9] = test system: HIF1α; experiment: ODD-luciferase assay of HIF1α processing by VHL; assay type: cell-based
[10] = target: T4, BCR (Homo sapiens, UniProt P11274); experiment: Expression proteomics in MCF-7 cells; assay type: cell-based; conditions: MCF-7, 500 nM, prolonged incubation, P < 0.05
T4 sequence (P11274 1-1271): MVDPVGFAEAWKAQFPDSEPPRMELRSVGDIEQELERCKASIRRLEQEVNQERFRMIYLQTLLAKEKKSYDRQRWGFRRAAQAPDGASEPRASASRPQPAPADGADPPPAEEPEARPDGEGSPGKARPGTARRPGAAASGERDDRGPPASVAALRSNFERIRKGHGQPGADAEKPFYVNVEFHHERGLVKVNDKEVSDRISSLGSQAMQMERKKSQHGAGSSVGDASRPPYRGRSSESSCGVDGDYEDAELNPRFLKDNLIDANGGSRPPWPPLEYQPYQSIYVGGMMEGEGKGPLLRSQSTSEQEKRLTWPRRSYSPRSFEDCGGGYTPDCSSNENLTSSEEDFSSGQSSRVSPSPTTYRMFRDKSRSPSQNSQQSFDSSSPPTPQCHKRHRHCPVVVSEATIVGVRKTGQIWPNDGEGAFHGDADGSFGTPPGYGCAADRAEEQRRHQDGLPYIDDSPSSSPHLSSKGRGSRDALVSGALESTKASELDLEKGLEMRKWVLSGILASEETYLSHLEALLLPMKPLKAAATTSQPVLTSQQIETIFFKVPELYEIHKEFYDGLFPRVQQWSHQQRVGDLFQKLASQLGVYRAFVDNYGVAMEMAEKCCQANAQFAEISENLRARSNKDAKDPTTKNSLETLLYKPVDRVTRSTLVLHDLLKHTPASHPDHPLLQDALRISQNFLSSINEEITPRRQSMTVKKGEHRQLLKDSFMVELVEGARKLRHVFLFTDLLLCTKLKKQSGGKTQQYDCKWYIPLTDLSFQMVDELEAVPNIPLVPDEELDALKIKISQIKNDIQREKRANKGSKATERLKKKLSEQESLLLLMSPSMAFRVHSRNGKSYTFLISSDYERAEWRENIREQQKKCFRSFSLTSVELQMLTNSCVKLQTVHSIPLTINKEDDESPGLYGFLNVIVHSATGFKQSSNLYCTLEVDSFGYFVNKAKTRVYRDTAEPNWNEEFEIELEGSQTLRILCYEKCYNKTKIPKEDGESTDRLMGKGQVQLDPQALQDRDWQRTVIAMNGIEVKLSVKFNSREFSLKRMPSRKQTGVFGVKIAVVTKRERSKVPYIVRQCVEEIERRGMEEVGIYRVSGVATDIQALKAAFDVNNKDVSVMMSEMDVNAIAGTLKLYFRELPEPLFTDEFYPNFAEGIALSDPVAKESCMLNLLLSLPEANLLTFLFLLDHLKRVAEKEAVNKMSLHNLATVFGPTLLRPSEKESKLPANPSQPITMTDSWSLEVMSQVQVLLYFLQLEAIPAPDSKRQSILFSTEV
Procedure, shortened: as §1

[11] = target: T1, ERRα; experiment: In vivo ERRα knockdown in MDA-MB-231 tumor xenografts in mice, western blotting; conditions: 100 mg/kg i.p. every 8 h, four doses, ~5 h after last dose, vs vehicle
[12] = target: T5, MAPKAPK3 (Homo sapiens, UniProt Q16644); experiment: Kinobeads competition binding; conditions: below the limit of detection
[13] = test system: THP-1 cells; experiment: Cellular toxicity; assay type: cell-based, human; conditions: any concentration, Supplementary Fig. 7
[14] = target: T5, MAPKAPK3; experiment: Expression proteomics in THP-1 cells; assay type: cell-based; conditions: THP-1, 30 nM; of ~7,000 proteins only RIPK2 and MAPKAPK3
Procedure, shortened: (§2)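 THP-1 cells were seeded at 3 × 10⁶ cells/well in RPMI1640 + 10% heat-inactivated FBS. They were exposed to 30 nM test compound for 6, 18 or 24 h; the 18 h arm was run in biological duplicate. Cells were collected on ice, washed twice in cold PBS, snap-frozen and SDS-lysed. Proteins were reduced, alkylated, gel-separated, trypsin-digested and quantified proteome-wide by LC-MS/MS.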

[15] = test system: RIPK3, ABL and TESK; experiment: Expression proteomics in THP-1 cells; assay type: cell-based, human; conditions: THP-1, 30 nM
Procedure, shortened: as §2

COc1cc(/C=C2\SC(=O)N(CCOCCC(=O)N[C@H](C(=O)N3C[C@@H](O)C[C@H]3C(=O)NCc3ccc(-c4scnc4C)cc3)C(C)(C)C)C2=O)ccc1Oc1ccc(C#N)cc1C(F)(F)F [PROTAC_ERRα_epi]
reduction of ERRα protein levels ([1]; MCF-7, at concentrations at which the active PROTAC reduced ERRα levels by 50%): ~ 20%

Cc1ncsc1-c1ccc(CNC(=O)[C@H]2C[C@H](O)CN2C(=O)[C@@H](NC(=O)COCCOCCOCCOCCOc2cc3nccc(Nc4ccc5scnc5c4)c3cc2S(=O)(=O)C(C)(C)C)C(C)(C)C)cc1 [PROTAC_RIPK2_epi]
ubiquitination of RIPK2 ([2]; any concentration (50, 100, 200 nM), up to 35 min): unable to induce ubiquitination | binding to VHL ([3]; concentrations up to 10 μM): no binding to VHL | enrichment of RIPK2 in VHL immunoprecipitate [4]: did not influence the immune-captured proteins or enrich RIPK2 levels | RIPK2 levels [5]: neither the PROTAC_RIPK2_epi nor the RIPK2 ligand affected RIPK2 levels | degradation of RIPK2 ([6]; THP-1 cells, Supplementary Fig. 6f): no degradation of RIPK2

COc1cc(/C=C2\SC(=O)N(CCOCCC(=O)N[C@H](C(=O)N3C[C@H](O)C[C@H]3C(=O)NCc3ccc(-c4scnc4C)cc3)C(C)(C)C)C2=O)ccc1Oc1ccc(C#N)cc1C(F)(F)F [PROTAC_ERRα]
reduction of ERRα levels in heart [7]: approximately 44% | reduction of ERRα levels in kidney [7]: approximately 44% | ERRα levels [8]: decreased levels of ERRα | decrease in normalized ERRα levels ([1]; MCF-7, 1 h pretreatment with 1 μM epoxomicin): 5% | maximal level of degradation (Dmax) ([1]; MCF-7 cells, 8 h): 86% | stabilization of HIF1α (ODD-luciferase) ([9]; concentrations up to 30 μM): did not stabilize HIF1α | BCR levels [10]: downregulated | reduction of ERRα levels in MDA-MB-231 tumors [11]: ~39%

Cc1ncsc1-c1ccc(CNC(=O)[C@@H]2C[C@@H](O)CN2C(=O)[C@@H](NC(=O)COCCOCCOCCOCCOc2cc3nccc(Nc4ccc5scnc5c4)c3cc2S(=O)(=O)C(C)(C)C)C(C)(C)C)cc1 [PROTAC_RIPK2]
Kd [12]: > 3000 nM | cellular toxicity [13]: No cellular toxicity | stoichiometry (modified RIPK2 to PROTAC) ([2]; 2.0 pmol PROTAC, final time point): 2.0 | modified RIPK2 ([2]; 2.0 pmol PROTAC, final time point (35 min), 500 nM RIPK2): 4.0 pmol | IC50 ([3]; competition with HIF1α-derived peptide for VHL complex): 660 nM | co-recruitment of RIPK2 over background ([4]; 30 nM): up to 16 fold | change of RIPK2 enrichment ([4]; 300 nM versus 30 nM): reduced by two-fold | stabilization of HIF1α (ODD-luciferase) ([9]; 30 μM): modest stabilization of HIF1α | effect on ODD-luciferase levels ([9]; concentrations up to 3 μM): no effect | RIPK2 levels [5]: induced the degradation of RIPK2 from 6 h onwards | window between RIPK2 degradation and modulation of endogenous VHL function ([6]; RIPK2 degradation vs ODD-luciferase): > 1,000 fold | earliest time at which RIPK2 degradation was observed ([6]; THP-1, 30 nM): 1 h | time at which RIPK2 degradation was nearly complete ([6]; THP-1, 30 nM): 4 h | time for protein levels to recover to pre-treatment levels after removal ([6]; THP-1, 4 h pretreatment with 30 nM, washout): ≤ 24 h | RIPK2 protein levels at high concentration (hook effect) ([6]; THP-1, 16 h, 30 μM): returning to basal levels | Dmax ([6]; THP-1, 16 h, at concentrations of 10 nM and higher): > 95% | MAPKAPK3 levels [14]: significantly degraded | levels of other kinases bound (RIPK3, ABL and TESK) [15]: not degraded
